AI-2 QS modul: Vibrio harveyi AI-2 quorum sensing modulators, primary screen, JMH597 strain, luminescence/OD600 ratio; Vibrio harveyi JMH597 AI-2 luminescence/OD600 ratio, 9 h; hits give low values; strain lacks LuxN and CqsS sensors; 0 = neutral-control median; activity change, % at 7.5 µM; 300,000 compounds, 0.4% hits; in the data active means activity change below about -75%, passing the limit was not always enough; inconclusive means no clear call, values can overlap the other calls;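 further: luminescence divided by OD600 gain over 9 h not by final OD600 alone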
ALR H2O2 inh: inhibitors of human ALR sulfhydryl oxidase, primary screen, biochemical, H2O2 detection, HRP-luminol luminescence, single point | purified ALR, DTT oxidation | inhibition, % (concentration not given with the values) | 290,000 compounds, 3.8% hits | FAD-linked sulfhydryl oxidase ALR (Homo sapiens), P55789 | AID 485317, 2010;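 active means mean replicate inhibition above about 79%, with every replicate also reaching it, limit read from the data; inconclusive means only one of the two criteria met; inactive means mean below limit and not every replicate reaching it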
Target sequence (P55789 whole entry, looked up): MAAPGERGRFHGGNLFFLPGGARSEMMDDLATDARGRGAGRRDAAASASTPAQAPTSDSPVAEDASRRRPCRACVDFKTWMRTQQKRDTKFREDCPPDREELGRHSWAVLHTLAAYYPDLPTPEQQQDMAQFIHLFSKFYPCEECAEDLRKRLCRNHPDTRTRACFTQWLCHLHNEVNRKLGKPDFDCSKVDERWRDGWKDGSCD
HCV core dimer: inhibitors of HCV core protein dimerization, primary screen, biochemical, TR-FRET, high-throughput; 300,000 compounds, 0.33% hits; inhibition, % at 5 µM; TR-FRET GST/Flag-core106 dimerization, 1536-well;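 active means inhibition above the mean of all tested compounds plus 3 SD, set per screening campaign, cut at about 45% in these data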
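assay system = GST-tagged and Flag-tagged HCV core protein residues 1-106 | controls = unlabelled core106 and no-GST-core106 wells | incubation = compound-protein-antibody incubation 4 h at 22.5 °C | probe or stimulus = Eu donor and XL665 acceptor anti-tag antibodies | read-out = % inhibition based on acceptor/donor emission ratio | signal = TR-FRET 671 and 617 nm emission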
HSF1 inhib: HSF1 inhibitors in luciferase reporter cells, primary screen, cell-based, NIH3T3, luminescence; NIH3T3-HGL HSE-luciferase, MG132-induced, luminescence 8 h; hits give low values; activity change, negative = inhibition, % at 7.5 µM (by protocol); 300,000 compounds, 0.77% hits; AID 2098, 2009;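 active means more than half of replicate wells show activity change below -50%, luminescence cut by over half; inconclusive means some wells, but at most half, below -50%; inactive means no replicate well below -50%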;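 further: luciferase reports HSF-1 transcriptional activity via heat shock element; 0% = median of DMSO wells and -100% = zero luminescence signal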
PHOSPHO1 inh: PubChem AID 1565. recombinant PHOSPHO1, absorbance phosphatase assay. 290,000 compounds, 1.1% hits. Phosphoethanolamine/phosphocholine phosphatase (Homo sapiens), Q8TCT1. inhibition, % at 13.3 µM; in the data active means inhibition above about 60%
Target sequence (Q8TCT1 whole entry, looked up): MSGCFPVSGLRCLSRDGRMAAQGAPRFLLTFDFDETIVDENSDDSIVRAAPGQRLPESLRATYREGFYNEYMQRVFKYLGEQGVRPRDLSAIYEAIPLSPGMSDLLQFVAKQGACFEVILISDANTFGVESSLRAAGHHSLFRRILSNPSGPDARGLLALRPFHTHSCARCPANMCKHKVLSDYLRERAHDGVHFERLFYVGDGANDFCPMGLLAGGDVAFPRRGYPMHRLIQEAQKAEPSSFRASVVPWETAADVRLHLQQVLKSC
HSF1 activator: HSF-1 activators, primary screen, NIH3T3-HGL cells, MG132 stress, luminescence, single point | AID 504408, 2011 | 300,000 compounds, 1.7% hits | NIH3T3-HGL HSF-1 luciferase reporter, 8 h; 100% = twice DMSO control signal | activation, % at 9 µM;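 active means mean replicate activation of at least 50% with a set share of replicates each reaching 50%; inconclusive means only one of those two conditions met; inactive means mean below 50% and too few replicates reaching it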;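 further: 0% = median of the neutral control wells and 100% = twice that signal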
An asterisk follows results filed as active; ? = inconclusive; . = no result given. Hits are enriched below; roughly 6.8% of the tested compounds scored in any of these assays.

SMILES | AI-2 QS modul | ALR H2O2 inh | HCV core dimer | HSF1 inhib | PHOSPHO1 inh | HSF1 activator
CN(C)c1ccc(/C=C/C=N/Nc2nc(N3CCOCC3)nc(N3CCOCC3)n2)cc1 | 22.2 | . | -14.1 | 57.5 | 6.7 | 78.9*
Cc1noc(C)c1C(=O)N1CCN(c2ccccc2O)CC1 | . | 98.8* | . | . | . | .
CC(C)c1onc(C(=O)N(C)Cc2ccccc2)c1[N+](=O)[O-] | 7.0 | -12.1 | 0.1 | -0.7 | 5.7 | -1.4
O=C(CSCc1ccccc1)Nc1cccc(C(=O)Nc2ccccc2C(=O)O)c1 | -8.7 | 98.3* | 3.8 | 1.3 | 17.6 | -4.5
COc1ccc(Cc2nc3ccccc3n2CC(=O)N/N=C/c2ccc(O)cc2)cc1OC | 3.8 | 99.8* | 3.3 | -3.0 | -1.8 | -11.7
Cc1ccc(N2CN=C3SCC(=O)N3C2)cc1C | 23.5 | 12.3 | -1.0 | 5.6 | 55.7 | 18.4
Nc1ccc2nc(-c3ccccn3)[nH]c2c1 | 46.2 | . | 18.7 | -57.2* | -1.2 | -55.0
Cc1cccc(NC(=O)CCc2c(C)nn(-c3ccc(N4CCCCC4)nn3)c2C)c1 | 21.0 | 0.1 | 4.3 | 31.9 | 27.9 | 63.7*
CCN(CCCNC(=O)c1ccc(N2CCCC2=O)cc1)c1cccc(C)c1 | 17.3 | 90.3* | -11.9 | 13.1 | 20.9 | 15.0
COC(=O)c1ccc(/C=C(\C#N)C(=O)NC(C)c2ccccc2)cc1 (stereo not given) | 43.3 | 87.2* | 0.0 | -3.5 | -12.3 | 8.5
COc1nc(-c2ccccc2)ccc1-c1noc(COc2ccccc2)n1 | 13.6 | 2.3 | 2.1 | -68.3* | -7.4 | -73.6
CCOc1ccccc1C(=S)NC1CCCCC1 | . | -6.5 | 9.6 | 0.4 | 23.9 | -8.9
Cc1ccc(O)c(CCc2ccc(O)cc2)n1 | 6.4 | 94.1* | -2.0 | -3.8 | 3.4 | -4.5
COc1cccc(C2C(C(=O)OC(C)C)=C(C)N=c3s/c(=C\c4ccc(C(=O)O)cc4)c(=O)n32)c1 (stereo not given) | -6.9 | 6.9 | 3.1 | -10.5 | 15.1 | -28.4
COc1cc(C2NC(=S)NC(C)=C2C(=O)OC(C)C)ccc1OC(C)C (stereo not given) | -1.3 | 96.0* | -0.1 | 1.5 | -1.9 | -5.8
COc1ccc(CNC(=O)c2ccc(N(C)S(=O)(=O)c3ccc(C)cc3)cc2)cc1 | 38.8 | 5.5 | 12.4 | -1.1 | 27.0 | 12.7
O=C(OCC(=O)N1CCN(C(=O)COC(=O)c2ccc(O)cc2O)CC1)c1ccc(O)cc1O | 4.8 | -1.9 | 0.6 | 0.4 | . | 1.2
CS(=O)(=O)N1CC2CCCN2c2ccc(C(F)(F)F)cc21 (stereo not given) | 5.9 | 3.1 | 6.2 | -0.1 | 6.2 | 6.2
CCCc1[nH]nc2c1C(c1ccc(OC)cc1OC)C(C#N)=C(N)O2 (stereo not given) | 0.7 | ? | -0.5 | 23.5 | -13.6 | 63.0*
CC1CCN(CC(=O)Nc2ccc(S(=O)(=O)NC3CC3)cc2)CC1 | 0.5 | 1.1 | 1.6 | -64.9* | 13.9 | -72.1
Cc1ccc(N2CCN(CCCN3C(=O)C4CCCN4C3=O)CC2)cc1 (stereo not given) | 38.9 | 98.3* | -2.7 | -0.6 | -0.3 | 30.9
COc1cccc(-n2nc(C#N)c(Cl)cc2=O)c1 | -44.8 | . | . | 155.3 | -12.3 | 224.6*
CCn1c2ccccc2c2cc(NC(C)=O)ccc21 | 18.3 | 0.8 | -7.5 | 6.0 | 6.8 | 18.6
O=C(O)CCN1C(=O)/C(=C\c2cccc(OCc3ccccc3)c2)SC1=S | 20.8 | -3.3 | 20.7 | 4.7 | 14.6 | 16.4
C=CCCC(=O)Nc1nc(C)c(-c2csc(Nc3cc(Cl)ccc3OC)n2)s1 | 14.5 | -9.9 | -8.1 | -11.5 | 98.7* | -30.9
SMILES | AI-2 QS modul | ALR H2O2 inh | HCV core dimer | HSF1 inhib | PHOSPHO1 inh | HSF1 activator
COC(=O)c1ccccc1NC(=O)CN1CCC(C)CC1 | 21.1 | -33.8 | 0.2 | -3.1 | 33.5 | -9.4
N=C1C(c2ccccc2)=C(O)CN1c1cccc(S(=O)(=O)N2CCCCC2)c1 | 1.9 | 3.8 | -2.1 | -3.4 | 28.1 | 9.8
CN(Cc1ccco1)S(=O)(=O)c1ccc(CN2C(=O)c3cccnc3C2=O)s1 | 25.9 | -11.1 | 1.4 | -4.9 | 22.5 | -6.2
NS(=O)(=O)c1ccc(N=C2C(=O)Nc3ccccc32)cc1 | 43.3 | 74.8 | 1.5 | -3.6 | 7.2 | 4.4
CC(=O)Nc1ccc(OCC(O)CN2CCN(c3ccc(Cl)cc3)CC2)cc1 (stereo not given) | 11.9 | 10.5 | -3.8 | -1.2 | -5.6 | -0.7
O=C(CSc1nc2ccccc2s1)N1c2ccccc2Sc2ccccc21 | 14.0 | -5.0 | 23.4 | 9.7 | 7.1 | 23.8
CCn1c(CNc2ccc(Cl)cc2)nnc1SCc1ccc(Cl)cc1 | 4.2 | -1.5 | 4.3 | -8.8 | 29.9 | 1.7
CC(C)[C@H](NS(=O)(=O)c1cccc(C(F)(F)F)c1)C(=O)OCC(N)=O | 7.0 | -4.3 | 2.4 | -1.4 | -11.6 | -3.6
CCOCCCNC(=O)CN1CCN(Cc2ccc(Cl)cc2)C1=O | 18.7 | -4.2 | -1.4 | -0.4 | . | 0.6
O=C1CCCC(O)=C1C=NCc1ccccc1 | 30.1 | -0.1 | -2.5 | -1.6 | 42.1 | -1.7
COc1cccc(F)c1C(=O)NC(=O)Nc1ccc2nc(C)oc2c1 | . | 0.0 | -9.5 | -2.0 | 33.4 | 11.0
O=C(NC1=NCCS1)c1csc2ccccc12 | -8.0 | 98.5* | 0.4 | 25.6 | 0.9 | ?
CCN(CC)C(=O)C(=O)Nc1cc(C(F)(F)F)ccc1Cl | 11.7 | 0.1 | 3.3 | -1.0 | 75.2* | -4.5
NNc1nc2c(-c3ccc(Cl)cc3)nnn2c2ccccc12 | 6.9 | . | 4.0 | 43.1 | 7.3 | 72.6*
CCC1C/C(=C/c2ccco2)C(=O)/C(=C/c2ccco2)C1 (stereo not given) | . | 96.8* | 23.9 | . | -16.2 | .
O=C(Nc1ccc2nc3n(c(=O)c2c1)CCCCC3)C(=O)N1CCN(c2ccccc2)CC1 | 34.7 | 32.7 | 0.9 | 3.7 | -3.5 | 4.8
CCOC(=O)C(CC)Sc1ccc2nnc(-c3cccnc3)n2n1 (stereo not given) | 22.9 | -1.3 | 1.0 | -72.3* | 35.1 | -76.2
COc1cc(C2Oc3cc(C4Oc5cc(O)cc(O)c5C(=O)C4O)ccc3OC2CO)ccc1O (stereo not given) | -4.0 | 73.5 | 9.3 | 0.7 | 8.4 | -13.1
Cc1cccc(C(=O)N2CCN=C2SCc2ccc([N+](=O)[O-])cc2)c1 | -1.1 | 98.9* | -54.3 | -5.2 | 44.0 | -6.1
COc1cccc(N(CC(=O)NCc2ccco2)C(=O)CCC(=O)Nc2nccs2)c1 | 10.4 | 6.4 | 0.2 | -9.3 | 0.1 | -9.6
O=C(c1ccco1)N1CCN(C(=O)N2CCOCC2)CC1 | 1.6 | -1.3 | 3.2 | 29.9 | 26.1 | 71.4*
NC(=S)N/N=C/c1ccc(-c2ccccc2)o1 | ? | 97.9* | 9.3 | 1.9 | -25.3 | -3.1
